Test results published in ChEMBL document CHEMBL2346582, “Guanidino anthrathiophenediones as G-quadruplex binders: uptake, intracellular localization, and anti-Harvey-Ras gene activity in bladder cancer cells” (J Med Chem, 2013).
Calls of active or inactive are those of the source. The calls are words filed in the database; no cut-off is given here.

Key:
[1] = Binding affinity to human NRAS G-quadruplex FAM-GGGAGGGGCGGGUCUGGG-TAMRA RNA assessed as quenching of fluorescence emission by FRET titration assay
Outline: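 RNA quadruplex, 200 nM, dual-labelled with FAM and TAMRA, in 50 mM Tris-HCl pH 7.4, 10 mM KCl. Titrated with ligand at r = 1–5 ([ligand]/[quadruplex]). The fraction of bound quadruplex was calculated from quenching of fluorescence and fitted to the Hill equation to give KD.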

[2] = test system: T-24; assay: Binding affinity to HRAS G-quadruplex DNA in human T24 cells assessed as reduction in p21HRAS level at 5 uM after 72 hrs by immunoblotting analysis relative to control
[3] = test system: T-24; assay: Binding affinity to wild type HRAS quadruplex DNA in human T24 cells assessed as reduction in gene expression at 0.5 to 5 uM treated for 24 hrs prior to transfection measured 72 hrs post transfection by dual-luciferase reporter gene assay relative to control; format: cell-based; parameters: scale not given: the % may be the effect or the level left
Outline: (§1)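 T24 cells pretreated 24 h with ligand (0.5, 2.5, 5 μM). Then co-transfected with jet-PEI: firefly reporter (250 ng/well), either HRAS promoter wild type, HRAS promoter with 4 point mutations in the quadruplex motifs, or IL-8 promoter, plus CMV-Renilla (10 ng/well). Dual-Glo read 72 h post-transfection. Firefly/Renilla expressed as T/C × 100 relative to untreated cells.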

[4] = test system: T-24; assay: Cellular uptake in human T24 cells after 4 hrs by FACS flow cytometric analysis in presence of dynasore; format: ADME, cell-based; details: t-24, 4 h
Outline: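 T24 cells pretreated 30 min with 80 μM dynasore, then exposed to 5 μM ligand for 4 h. Analysed by flow cytometry (488 nm laser, FL3 680 nm channel), at least 10,000 cells.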

[5] = species on record: Homo sapiens; assay: Thermal stabilization of human HRAS1 G-quadruplex FAM-TCGGGTTGCGGGCGCAGGGCACGGGCG-TAMRA DNA assessed as change in melting temperature at 1:1 DNA:ligand ratio by FRET assay
Outline: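 FRET melting in 50 mM Tris-HCl pH 7.4 with an equimolar ligand:quadruplex ratio (r = 1). Conditions: NRAS RNA and hras-2 in 10 mM KCl; hras-1 in 100 mM KCl, with ΔTM taken from its second transition. Ramp 1 °C/min from 20 to 95 °C after 5 min equilibration. TM and ΔTM (±0.5 K) versus ligand-free quadruplex.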

[6] = test system: T-24; assay: Binding affinity to HRAS G-quadruplex DNA in human T24 cells assessed as reduction in p21HRAS level at 5 uM after 72 hrs by immunoblotting analysis relative to control; format: cell-based; parameters: scale not given: the % may be the effect or the level left
Outline: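 T24 cells treated with 5 μM ligand for 48 or 72 h. Lysates (30 μg) run on 12% SDS-PAGE and immunoblotted with monoclonal anti-HRAS and β-actin antibodies, with HRP detection. HRAS level = (p21HRAS/β-actin treated)/(p21HRAS/β-actin untreated) × 100.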

[7] = test system: T-24; assay: Binding affinity to wild type HRAS quadruplex DNA in human T24 cells assessed as reduction in gene expression compound treated for 24 hrs prior to transfection measured 72 hrs post transfection by dual-luciferase reporter gene assay relative to control; format: cell-based
[8] = species on record: Homo sapiens; assay: Thermal stabilization of human HRAS1 G-quadruplex FAM-TCGGGTTGCGGGCGCAGGGCACGGGCG-TAMRA DNA assessed as change in melting temperature at 1:5 DNA:ligand ratio by FRET assay
Outline: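 FRET melting of 200 nM dual-labelled quadruplex in 50 mM Tris-HCl with KCl (100 mM for htelo and hras-1, 10 mM for KRAS and hras-2). Ligand at r = 5 ([ligand]/[quadruplex]; hras-2 tabulated at r = 4). Samples held 5 min at 20 °C, then heated 1 °C/min to 95 °C. ΔTM is the TM with ligand minus TM without ligand (±0.5 K). For hras-1 both biphasic transitions are given.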

[9] = test system: NIH3T3; assay: Cellular uptake in mouse NIH/3T3 cells at 0.5 to 10 uM after 8 hrs by flow cytometric analysis; format: ADME, cell-based; details: nih3t3, 8 h
Outline: (§2)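 Cells plated at 5 × 10^4 per well and treated next day with ligand at […] for 8 h. Then trypsinized, resuspended in PBS and analysed by flow cytometry (488 nm excitation, FL3 680 nm, log scale), at least 10,000 cells per sample. Uptake read from intrinsic ligand red fluorescence.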

[10] = Binding affinity to human telomeric G-quadruplex FAM-TTAGGGTTAGGGTTAGGGTTAGGG-TAMRA DNA assessed as quenching of fluorescence emission by FRET titration assay
Outline: (§3)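 FRET titration of 200 nM oligonucleotide dual-labelled at its ends with carboxyfluorescein (donor) and tetramethylrhodamine (acceptor), in 50 mM Tris-HCl with KCl (100 mM for htelo and hras-1, 10 mM for KRAS and hras-2). Ligand binding quenches the emission, mainly the acceptor at 580 nm. The fraction of filled sites was fitted to the Hill equation to give apparent KD and the Hill coefficient.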

[11] = test system: T-24; assay: Binding affinity to interleukin-8 promoter DNA in human T24 cells at 0.5 to 5 uM treated for 24 hrs prior to transfection measured 72 hrs post transfection by dual-luciferase reporter gene assay relative to control; format: cell-based; details: in the assay text read “5 uM” for “0.5 to 5 uM”; outline: as §1
[12] = Binding affinity to mouse KRAS G-quadruplex FAM-GCGGGAGGGAGGGAAGGAGGGAGGGAGGGAG-TAMRA DNA assessed as quenching of fluorescence emission by FRET titration assay; outline: as §3
[13] = test system: T-24 (Homo sapiens); assay: Cellular uptake in human T24 cells after 4 hrs by FACS flow cytometric analysis in presence of dynasore; details: t24, 4 h
[14] = test system: T-24; assay: Cellular uptake in human T24 cells assessed as accumulation in nucleoli at 2.5 uM after 2 hrs by propidium iodide staining-based confocal microscopic analysis; format: ADME, cell-based; details: t-24, 2 h
Outline: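 T24 cells plated (3 × 10^5) on coverslips and treated after 24 h with 2.5 μM ligand for 2 h. Fixed in 3% paraformaldehyde and permeabilized with Triton X-100. Cytoplasm immunostained for DRP1 with FITC secondary; nuclei stained with propidium iodide plus RNase A. Ligand red fluorescence excited at 543 nm; confocal Z-sections at 2 μm intervals.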

[15] = test system: T-24; assay: Cell cycle arrest in human T24 cells assessed as accumulation at G0/G1 phase at 10 uM after 48 to 72 hrs by FACS analysis relative to control; format: functional
Outline: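 T24 cells treated with 10 μM ligand for 48 or 72 h. Fixed 1 h at 4 °C in 70% ethanol, then stained with propidium iodide 0.05 mg/mL plus RNase A 0.1 mg/mL for 30 min at room temperature. Analysed by FACS (FL2). Phase percentages compared with control by t-test (p < 0.05).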

[16] = test system: T-24; assay: Induction of apoptosis in human T24 cells by caspase 3/7 assay; format: functional, cell-based
[17] = test system: T-24; assay: Cellular uptake in human T24 cells at 0.5 to 10 uM after 8 hrs by flow cytometric analysis; format: ADME, cell-based; details: t-24, 8 h; outline: as §2
[18] = test system: T-24; assay: Cellular uptake in human T24 cells at 4 degC by FACS flow cytometric analysis; format: ADME, cell-based
Outline: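 T24 cells incubated with ligand at 4 °C or 37 °C. Intracellular ligand fluorescence measured by flow cytometry in the FL3 (680 nm) channel.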

Kd [1] [nM] | Drug uptake [4] | deltaTm [5] [K] | deltaTm [8] [K] | Drug uptake [9] | Kd [10] [nM] | Kd [12] [nM] | Drug uptake [13] | Drug uptake [14] | Drug uptake [17] | Drug uptake [18] | Compound | Activity [2] | Activity [3] [%] | Activity [6] [%] | Activity [7] | Activity [11] | Activity [15] [%] | Activity [16]
120 | Active | 5 | 13 | Active | 320 | 210 | Active | Active | Active | – | N=C(N)NCCCNc1c2c(c(NCCNC(=N)N)c3ccsc13)C(=O)c1ccccc1C2=O | Active | 25 | 20 | Dose-dependent effect | inactive | 63 | inactive
380 | Not Active | 5 | 12 | Active | 150 | 250 | – | Active | Active | Active | N=C(N)NCCNc1c2c(c(NCCNC(=N)N)c3sccc13)C(=O)c1ccccc1C2=O | – | 25 | 20 | Dose-dependent effect | inactive | 63 | inactive
110 | Active | 5 | 19 | Active | 130 | 180 | Active | Active | Active | – | N=C(N)NCCCNc1c2c(c(NCCCNC(=N)N)c3sccc13)C(=O)c1ccccc1C2=O | – | 50 | 20 | Dose-dependent effect | inactive | 63 | inactive
60 | Active | 7 | 20 | Active | 180 | 270 | Active | – | Active | Active | N=C(N)NCCCCNc1c2c(c(NCCCCNC(=N)N)c3sccc13)C(=O)c1ccccc1C2=O | – | 50 | 20 | Dose-dependent effect | inactive | 63 | inactive
90 | Not Active | 8 | 16 | Active | 330 | 230 | – | Active | Active | – | N=C(N)NCCCNc1c2c(c(NCCNC(=N)N)c3sccc13)C(=O)c1ccccc1C2=O | Active | – | 20 | Dose-dependent effect | inactive | 63 | inactive
